Screening results as filed in PubChem BioAssay.
Compounds with a hit are over-represented: about 2% of the library has one in this group of screens.
CaV13 FRET inh = Primary screen for inhibitors of IQ motif and Ca2+-dependent inactivation inhibitor domain binding in CACNA1D, Förster resonance energy transfer in living cells, …. HEK cells, CFP/YFP FRET ICDI-IQ, plate reader, 10 min; percent FRET-ratio fall versus neutral wells. inhibition, % at 12.3 µM. 340,000 compounds, 0.098% hits. AID 743397;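 active means mean replicate inhibition of at least 30% and at least 1% of replicates passing that level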;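 further: 0% = median of the neutral control wells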
FN deposit inh = fibronectin deposition inhibition; AH1F fibroblasts, Alexa488-fibronectin deposition fluorescence, overnight; inhibition, % at 12.6 µM; 350,000 compounds, 0.086% hits; AID 743247;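 active means mean inhibition across replicates of 30% or more, regardless of how many single replicates reach that level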;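 further: positive control wells lacked labelled fibronectin entirely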
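Assay system: AH1F fibroblasts / Quantity: 10000 cells per well / Medium: DMEM plus 2% serum, read in PBS / Reagent: labelled fibronectin 24 nM / Dosing: single dose, pinned / Times: 1 h cell attachment, overnight exposure to compound and label / Signal: fluorescence, ex 485 nm, em 525 nm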
DENV2 CPE = inhibitors of DENV2 cytopathic effect; 350,000 compounds, 1.7% hits; CPE inhibition, % at 9.99 µM; DENV2-infected cells, cytopathic effect rescue, plate reader; AID 651640; in the data active means CPE inhibition above about 20%, passing the limit was not always enough; tested in BHK-21 cells;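 further: 0% = median of neutral control wells and 100% = median of positive control wells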
XiGFP reactiv = reactivates the inactive X chromosome in mouse fibroblasts; 360,000 compounds, 0.055% hits; activation, % at 7.58 µM; XiGFP mouse fibroblasts, % GFP-positive cells imaging, 3 d; cells co-treated with 5-aza-dC sensitizer; scaled so ellipticine positive control = 100%;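 active means mean normalized replicate activation at least 10% and every replicate at or above 10%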;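 further: 0% = median of on-plate neutral control wells and 100% = ellipticine 6 µM median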
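Material: SV40-immortalized XiGFP fibroblast cells, line 68-5-11 | Buffer or medium: DMEM containing 5-aza-dC | Dosing: One concentration, pinned | Times: 3 d treatment, 15 min room-temperature fixation | Controls: Ellipticine 6 µM positive control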
Casp6 inh = blocks human caspase-6 cleavage activity. 350,000 compounds, 0.53% hits. P55212. inhibition, % at 12.5 µM. purified caspase-6, Z-VEID-R110 cleavage fluorescence;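 active means mean inhibition across replicates at least about 35%, with every replicate also reaching that limit, limit read from the data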;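 further: 0% = median of neutral control wells and 100% = no fluorescence left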
Target sequence (P55212 24-179 limits assumed): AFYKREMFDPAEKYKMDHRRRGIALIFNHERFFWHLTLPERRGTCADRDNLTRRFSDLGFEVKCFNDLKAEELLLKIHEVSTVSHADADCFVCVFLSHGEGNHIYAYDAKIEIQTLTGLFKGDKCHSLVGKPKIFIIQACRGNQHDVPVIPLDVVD
Target sequence (P55212 194-293 limits assumed): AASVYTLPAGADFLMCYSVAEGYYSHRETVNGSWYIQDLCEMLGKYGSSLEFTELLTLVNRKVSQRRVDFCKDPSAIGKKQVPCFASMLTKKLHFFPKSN
Numbers without * were called inactive; x = not tested or not shown; ! = not active in a repeat.

SMILES | CaV13 FRET inh | FN deposit inh | DENV2 CPE | XiGFP reactiv | Casp6 inh
Fc1ccc(-c2nc3ccccn3c2NCc2ccc3c(c2)OCO3)cc1 | 48.9* | 11.3 | -2.9 | 0.1 | 1.5
O=C(c1ccccn1)N1C[C@H]2[C@@H](c3ccccc31)[C@@H](CO)N2C(=O)c1ccccn1 | x | x | -1.3 | 0.0 | -3.4
C[C@@H]1CN([C@@H](C)CO)C(=O)c2cc(NC(=O)Cn3cnnn3)ccc2O[C@@H]1CN(C)S(=O)(=O)c1ccccc1 | x | x | -3.4 | 0.3 | -1.7
CC(C)=C(NC(=O)c1ccccc1Cl)C(=O)NCCc1nc2ccccc2[nH]1 | -14.2 | 8.3 | 130.0* | 0.0 | -2.4
N=c1c(C(=O)NCc2ccco2)cc2c(=O)n3ccccc3nc2n1C1CCCC1 | 7.9 | -15.7 | 4.8 | 0.0 | 99.2*
C[C@@H](NC(=O)[C@H]1[C@H](CO)[C@H]2Cn3c(ccc(C4=CCCCC4)c3=O)[C@@H]1N2)c1ccccc1 | x | x | -3.1 | 0.1 | 1.6
CC(=O)N1C[C@@H]2C(c3ccc(Br)cc3)[C@H](C1)N2Cc1ccc(F)cc1 (stereo partly drawn) | x | -1.6 | x | 0.3 | x
O=C(COC(=O)c1ccc([N+](=O)[O-])s1)NC(=O)NCc1ccccc1 | -3.7 | -1.5 | -13.6 | 0.3 | 43.7*
CO[C@@H]1CN(C)C(=O)c2ccc(NC(=O)c3cccc(F)c3)cc2OC[C@H](C)NC[C@H]1C | x | -1.1 | 17.1 | 0.4 | -0.3
Cc1ccc(NC(=O)COc2ccc(-c3nnco3)cc2)cc1S(=O)(=O)N1CCOCC1 | -6.8 | -5.7 | -10.1 | 23.1* | -9.8
CCC(c1nnnn1-c1c(C)cccc1C)N1CCN(C/C=C/c2ccccc2)CC1 (stereo not drawn) | -5.0 | 9.7 | 106.3* | 0.0 | 0.5
CNC[C@H]1OCCCC[C@H](C)Oc2ccc(NS(=O)(=O)c3cccs3)cc2C(=O)N([C@H](C)CO)C[C@@H]1C | x | x | -7.1 | -0.4 | -2.4
CCCNC(=O)Nc1ccc2c(c1)C(=O)N(C)C[C@H](OC)[C@@H](C)CN(C(C)=O)[C@H](C)CO2 | x | 9.1 | -6.7 | 0.0 | -2.8
Cc1cccc(-c2ccc([C@H]3[C@H](CO)N4CCCCN(C(=O)c5ccncc5)C[C@@H]34)cc2)c1 | x | x | -4.0 | 0.1 | x
COc1ccc(CN(C)C[C@@H]2Oc3ccc(NS(=O)(=O)c4c(C)noc4C)cc3C(=O)N([C@H](C)CO)C[C@H]2C)cc1 | x | 10.2 | 14.3 | 0.2 | -2.3
Fc1ccc(CN2[C@@H]3CN(CC(F)(F)F)C[C@H]2C3c2ccc(Br)cc2)cc1 (stereo partly drawn) | x | -12.3 | x | 0.4 | x
COC(=O)C1=C(C)N(Cc2cccc(C(F)(F)F)c2)C(=NCc2ccc(C(F)(F)F)cc2)NC1c1ccccc1C(F)(F)F (stereo not drawn) | x | -2.8 | 27.6* | -0.1 | -2.6
Cc1ccc(Cn2c(=O)c3ccccc3n3c(CCC(=O)O)nnc23)cc1 | -10.8 | 2.5 | -2.0 | 0.0 | 9.8
O=C(Oc1ccccc1)c1ccccc1C(=O)Oc1ccccc1 | x | x | 27.1* | x | -2.7
C/C=C/c1ccc([C@H]2[C@@H](CO)N(CC3CCCC3)C23CN(C(=O)CC)C3)cc1 | x | x | 28.8* | 0.3 | -1.6
O=C(c1ccccc1)N1CC[C@@H]2[C@H](CO)Nc3ccc(-c4ccccc4F)cc3[C@@H]21 | x | -6.1 | 17.4 | 0.0 | 0.6
NNC(=O)c1sc(-c2ccc(Cl)cc2)cc1N | -4.8 | -2.4 | x | 19.1* | 0.5
O=C(N/N=C/c1ccc(Br)s1)c1ccc([N+](=O)[O-])cc1 | -5.5 | -26.7 | 0.9 | 96.8* | -2.8
COc1ccc(CN2CC3(CCN(Cc4ccccn4)CC3)c3c(n(C)c4cc(OC)ccc34)[C@H]2CO)cc1 | x | x | x | 0.3 | x
COc1ccc2c3c(n(C)c2c1)[C@H](CO)N(Cc1ccccc1Cl)CC31CCN(C(=O)CC2CC2)CC1 | x | -3.8 | 30.8* | 0.1 | x
C[C@H]1CN([C@@H](C)CO)C(=O)c2cccc(NC(=O)NC3CCCCC3)c2O[C@H]1CN(C)Cc1ccc(C(F)(F)F)cc1 | x | 7.9 | 16.3 | 0.2 | -3.0
